Measurements as given in ChEMBL document CHEMBL2016458, “Design and optimization of quinazoline derivatives as melanin concentrating hormone receptor 1 (MCHR1) antagonists” (Bioorg Med Chem Lett, 2012).
In brackets after ≈: the same amount, converted by molar mass.

Assays:
[1] = molecular target: T1, Melanin-concentrating hormone receptor 1 (Homo sapiens, UniProt Q99705); test: biochemical; assay type: cell-based, CHO-K1
[2] = molecular target: T1, Melanin-concentrating hormone receptor 1; test: Antagonist activity at human MCHR1 expressed in CHO-K1 cells assessed as inhibition of MCH peptide mediated response measuring [3H]inositol phosphate production by IP3-SPA-YSI assay; assay type: functional, cell-based
[3] = Solubility of the compound in 5% DMSO and 95% PBS after overnight incubation using plate shaker; assay type: physicochemical
In short: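 A 10 mM DMSO stock was diluted into PBS to a final 500 µM (5% DMSO). The mix was left to precipitate overnight at RT on a plate shaker, then centrifuged. Supernatant absorbance was read at 260, 280 and 620 nm. Solubility is the absorbance ratio of PBS supernatant to an acetonitrile reference (100 and 500 µM). The 620 nm reading was used to exclude visible contamination.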

[4] = Metabolic stability in mouse liver microsomes assessed as compound remaining at 10 uM after 30 mins by HPLC analysis; assay type: ADME, Microsome; details: read-out: Stability
In short: (§1)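 Compound at 10 µM was incubated with 1 mg/ml mouse or pooled human liver microsomes in 0.1 M phosphate buffer, pH 7.4. Reaction was started with NADPH and run 30 min at 37 °C. Result is % parent remaining.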

[5] = Metabolic stability in human liver microsomes assessed as compound remaining at 10 uM after 30 mins by HPLC analysis; assay type: ADME, Microsome; details: read-out: Stability
In short: as §1

[6] = molecular target: Voltage-gated inwardly rectifying potassium channel KCNH2 (Homo sapiens, UniProt Q12809)
Chain of Voltage-gated inwardly rectifying potassium channel KCNH2 (Q12809 whole entry): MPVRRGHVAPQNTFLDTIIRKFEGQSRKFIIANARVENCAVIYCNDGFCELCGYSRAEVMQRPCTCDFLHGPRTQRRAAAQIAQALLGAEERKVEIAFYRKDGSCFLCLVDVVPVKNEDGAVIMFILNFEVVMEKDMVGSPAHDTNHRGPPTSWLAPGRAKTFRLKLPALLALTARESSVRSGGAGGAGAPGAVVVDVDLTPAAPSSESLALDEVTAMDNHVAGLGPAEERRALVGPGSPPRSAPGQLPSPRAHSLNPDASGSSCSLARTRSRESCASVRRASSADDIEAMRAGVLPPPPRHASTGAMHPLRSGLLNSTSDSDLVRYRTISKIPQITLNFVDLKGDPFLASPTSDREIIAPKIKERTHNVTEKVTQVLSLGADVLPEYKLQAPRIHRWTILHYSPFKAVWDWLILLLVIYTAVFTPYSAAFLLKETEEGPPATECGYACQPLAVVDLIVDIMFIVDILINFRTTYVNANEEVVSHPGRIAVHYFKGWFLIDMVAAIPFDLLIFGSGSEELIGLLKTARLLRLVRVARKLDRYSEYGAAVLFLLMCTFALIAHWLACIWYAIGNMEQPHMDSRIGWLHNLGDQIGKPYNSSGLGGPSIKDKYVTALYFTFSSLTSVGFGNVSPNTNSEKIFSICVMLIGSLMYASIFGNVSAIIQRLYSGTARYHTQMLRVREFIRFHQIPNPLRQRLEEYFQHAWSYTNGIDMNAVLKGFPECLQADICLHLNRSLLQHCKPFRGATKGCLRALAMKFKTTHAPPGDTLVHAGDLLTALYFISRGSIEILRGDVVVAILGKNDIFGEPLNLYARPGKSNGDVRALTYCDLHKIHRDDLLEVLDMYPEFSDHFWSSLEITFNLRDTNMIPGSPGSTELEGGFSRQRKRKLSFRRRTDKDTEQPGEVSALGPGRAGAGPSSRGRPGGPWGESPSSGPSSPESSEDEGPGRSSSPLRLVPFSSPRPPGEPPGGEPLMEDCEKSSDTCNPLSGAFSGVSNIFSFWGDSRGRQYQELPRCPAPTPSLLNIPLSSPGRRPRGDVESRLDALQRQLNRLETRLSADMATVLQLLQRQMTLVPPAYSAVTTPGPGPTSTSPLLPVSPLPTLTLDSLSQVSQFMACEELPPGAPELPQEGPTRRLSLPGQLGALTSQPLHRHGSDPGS

[7] = Stability in mouse blood assessed as compound remaining after 30 mins by HPLC analysis; assay type: ADME, tissue-based; details: read-out: Stability
[8] = system: Mus musculus; test: Antiobesity activity in diet induced obese C57BL/6J mouse assessed as decrease in body weight at 30 mg/kg, po bid for 14 days measured at day 14 relative to control; assay type: functional; set-up: scale not given: the % may be the effect or the level left
In short: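 C57BL/6J mice were fed a high-fat diet (60% calories from fat) for about 3 months, to roughly 45 g average body weight. Animals were grouped by initial weight. Dosing was oral, 30 mg/kg twice daily for 14 days, against vehicle controls (n = 12). Body weight and food intake were recorded daily.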

[9] = AUC (0 to 8 hrs) in Swiss albino mouse plasma at 30 mg/kg, po; assay type: ADME, organism-based; set-up: time < 8 hr, dose 30 mg/kg, route oral
In short: (§2)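 Swiss Albino mice given a single oral dose of 30 mg/kg. Plasma and brain were sampled over 0–8 h. AUC(0–8), Cmax, Tmax and t1/2 were derived for each matrix.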

[10] = Cmax in Swiss albino mouse plasma at 30 mg/kg, po; assay type: ADME, organism-based; set-up: dose 30 mg/kg, route oral
In short: as §2

[11] = Tmax in Swiss albino mouse plasma at 30 mg/kg, po; assay type: ADME, organism-based; set-up: dose 30 mg/kg, route oral
In short: as §2

[12] = Half life in Swiss albino mouse plasma at 30 mg/kg, po; assay type: ADME, organism-based; set-up: dose 30 mg/kg, route oral
In short: as §2

[13] = AUC (0 to 8 hrs) in Swiss albino mouse brain at 30 mg/kg, po; assay type: ADME, organism-based; set-up: time < 8 hr, dose 30 mg/kg, route oral
In short: as §2

[14] = Cmax in Swiss albino mouse brain at 30 mg/kg, po; assay type: ADME, organism-based; set-up: dose 30 mg/kg, route oral
In short: as §2

[15] = Tmax in Swiss albino mouse brain at 30 mg/kg, po; assay type: ADME, organism-based; set-up: dose 30 mg/kg, route oral
In short: as §2

[16] = Half life in Swiss albino mouse brain at 30 mg/kg, po; assay type: ADME, organism-based; set-up: dose 30 mg/kg, route oral
In short: as §2

[17] = molecular target: hERG (KCNH2) (Homo sapiens, UniProt Q12809); test: Inhibition of human ERG at 1 uM
Chain of hERG (KCNH2) (Q12809 whole entry): as above

[18] = molecular target: T1, Melanin-concentrating hormone receptor 1; test: Antagonist activity at human MCHR1 expressed in CHO-K1 cells assessed as inhibition of MCH peptide mediated response measuring [3H]inositol phosphate production at 10 uM by IP3-SPA-YSI assay; assay type: functional, cell-based; set-up: scale not given: the % may be the effect or the level left
[19] = 5% DMSO and 95% PBS, read-out: solubility

T1 sequence (Q99705 whole entry): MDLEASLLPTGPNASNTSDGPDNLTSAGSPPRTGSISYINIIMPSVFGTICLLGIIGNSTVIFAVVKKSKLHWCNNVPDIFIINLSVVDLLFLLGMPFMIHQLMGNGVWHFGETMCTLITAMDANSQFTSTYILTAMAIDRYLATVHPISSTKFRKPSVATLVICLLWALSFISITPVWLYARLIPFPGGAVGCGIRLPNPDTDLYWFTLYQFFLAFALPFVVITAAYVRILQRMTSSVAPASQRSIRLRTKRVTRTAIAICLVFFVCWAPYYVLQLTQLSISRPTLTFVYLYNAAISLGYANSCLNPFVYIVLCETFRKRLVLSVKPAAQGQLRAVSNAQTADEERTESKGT

Row | SMILES | IC50 [1] [nM] | IC50 [2] [nM] | also measured
1 | Cc1nc(N2CCN(C)CC2)nc2ccc(NC(=O)COc3ccc(Cl)cc3)cc12 | 220 | 3800 | –
2 | Cc1nc(N2CCN(C3CCOCC3)CC2)nc2ccc(NC(=O)COc3ccc(Cl)cc3)cc12 | 45 | 115 | solubility [3, 19]: 15 µM (≈ 7.44 µg/mL); remaining at 0.5 h, 10 µM [4]: 1%; remaining at 0.5 h, 10 µM [5]: 39%
3 | Cc1nc(N2CCC(N)CC2)nc2ccc(NC(=O)COc3ccc(OC(F)(F)F)cc3)cc12 | 22 | 80 | –
4 | Cc1nc(N2CCC(C(=O)NC(C)C)CC2)nc2ccc(NC(=O)COc3ccc(OC(F)(F)F)cc3)cc12 | 17 | 9 | –
5 | Cc1nc(N2CCC(O)(c3ccccc3)CC2)nc2ccc(NC(=O)COc3ccc(OC(F)(F)F)cc3)cc12 | 354 | 67 | –
6 | Cc1nc(N2CCC(N3CCCC3=O)CC2)nc2ccc(NC(=O)COc3ccc(OC(F)(F)F)cc3)cc12 | 19 | 4 | IC50 [6]: 3700 nM
7 | Cc1nc(N2CCC(NC(=O)C(C)C)CC2)nc2ccc(NC(=O)COc3ccc(Cl)cc3)cc12 | 15 | 54 | solubility [3, 19]: 205 µM (≈ 102 µg/mL); remaining at 0.5 h, 10 µM [4]: 9%; remaining at 0.5 h, 10 µM [5]: 23%
8 | Cc1nc(N2CCC(O)CC2)nc2ccc(NC(=O)C(C)(C)Oc3ccc(Cl)cc3)cc12 | > 10000 | > 10000 | –
9 | Cc1nc(N2CCC(C(N)=O)CC2)nc2ccc(NC(=O)COc3ccc(OC(F)(F)F)cc3)cc12 | 23 | 32 | –
10 | COCC(=O)N1CCN(c2nc(C)c3cc(NC(=O)COc4ccc(Cl)cc4)ccc3n2)CC1 | 215 | 295 | –
11 | Cc1nc(N2CCC(N3CCOCC3)CC2)nc2ccc(NC(=O)COc3ccc(OC(F)(F)F)cc3)cc12 | 6 | 16 | solubility [3, 19]: 12 µM (≈ 6.55 µg/mL); remaining at 0.5 h [7]: 29%; Activity [8]: 12%; AUC(0-t) at 8 h [9]: 1.02 µM·h; Cmax [10]: 430 nM; Tmax [11]: 1 h; half-life [12]: 3 h; AUC(0-t) at 8 h [13]: 6.21 µM·h; Cmax [14]: 2660 nM; Tmax [15]: 1 h; half-life [16]: 1.7 h
12 | COC1CCN(c2nc(C)c3cc(NC(=O)COc4ccc(Cl)cc4)ccc3n2)CC1 | 213 | 181 | –
13 | Cc1nc(N2CCN(S(C)(=O)=O)CC2)nc2ccc(NC(=O)COc3ccc(Cl)cc3)cc12 | > 10000 | > 10000 | –
14 | Cc1nc(N2CCC(O)(C3CC3)CC2)nc2ccc(NC(=O)COc3ccc(OC(F)(F)F)cc3)cc12 | 101 | 33 | –
15 | Cc1nc(N2CCC(C(=O)C3CC3)CC2)nc2ccc(NC(=O)COc3ccc(OC(F)(F)F)cc3)cc12 | 10 | 14 | inhibition at 1 µM [17]: 32%
16 | Cc1nc(N2CCC(N)CC2)nc2ccc(NC(=O)COc3ccc(Cl)cc3)cc12 | 150 | 610 | –
17 | Cc1nc(N2CCC(N3CCCC3)CC2)nc2ccc(NC(=O)C(C)Oc3ccc(Cl)cc3)cc12 (stereo unspecified) | 258 | 401 | solubility [3, 19]: 272 µM (≈ 134 µg/mL); remaining at 0.5 h, 10 µM [4]: 34%; remaining at 0.5 h [7]: 67%; inhibition at 1 µM [17]: 76%
18 | Cc1nc(N2CCC(O)(c3ccc(F)cn3)CC2)nc2ccc(NC(=O)COc3ccc(OC(F)(F)F)cc3)cc12 | 213 | 59 | –
19 | Cc1nc(N2CCC(O)(C3CCCCC3)CC2)nc2ccc(NC(=O)COc3ccc(OC(F)(F)F)cc3)cc12 | 327 | 156 | –
20 | Cc1nc(N2CCN(C3CCOCC3)CC2)nc2ccc(NC(=O)COc3ccc(OC(F)(F)F)cc3)cc12 | 7 | 31 | –
21 | Cc1nc(N2CCC(O)CC2)nc2ccc(NC(=O)COc3ccc(Cl)cc3)cc12 | 150 | 163 | –
22 | Cc1nc(N2CCN(CC(C)(C)C)CC2)nc2ccc(NC(=O)COc3ccc(Cl)cc3)cc12 | 782 | 246 | –
23 | Cc1nc(N2CCN(C(=O)c3ccccc3)CC2)nc2ccc(NC(=O)COc3ccc(Cl)cc3)cc12 | 7300 | > 10000 | –
24 | CCC1(O)CCN(c2nc(C)c3cc(NC(=O)COc4ccc(OC(F)(F)F)cc4)ccc3n2)CC1 | 116 | 59 | –
25 | Cc1nc(N2CCN(C(=O)C3CC3)CC2)nc2ccc(NC(=O)COc3ccc(OC(F)(F)F)cc3)cc12 | 49 | 30 | solubility [3, 19]: 8 µM (≈ 4.24 µg/mL); remaining at 0.5 h, 10 µM [4]: 43%; remaining at 0.5 h, 10 µM [5]: 59%

Row | SMILES | IC50 [1] [nM] | IC50 [2] [nM] | also measured
26 | Cc1nc(N2CCN(C(=O)C3CCCC3)CC2)nc2ccc(NC(=O)COc3ccc(Cl)cc3)cc12 | 305 | 350 | –
27 | Cc1nc(N2CCC(N3CCCC3)CC2)nc2ccc(NC(=O)C(C)(C)Oc3ccc(Cl)cc3)cc12 | > 10000 | > 10000 | –
28 | Cc1nc(N2CCC(O)(C(N)=O)CC2)nc2ccc(NC(=O)COc3ccc(OC(F)(F)F)cc3)cc12 | 636 | – | Activity [18]: 72%
29 | Cc1nc(N2CCCCC2)nc2ccc(NC(=O)COc3ccc(Cl)cc3)cc12 | 180 | 305 | –
30 | CCN1CCN(c2nc(C)c3cc(NC(=O)COc4ccc(Cl)cc4)ccc3n2)CC1 | 690 | – | –
31 | Cc1nc(N2CCN(C3CC3)CC2)nc2ccc(NC(=O)COc3ccc(Cl)cc3)cc12 | 270 | 350 | –
32 | Cc1nc(N2CCN(C(=O)C3CCC3)CC2)nc2ccc(NC(=O)COc3ccc(Cl)cc3)cc12 | 325 | 158 | –
33 | CCC1(O)CCN(c2nc(C)c3cc(NC(=O)COc4ccc(Cl)cc4)ccc3n2)CC1 | 208 | 384 | –
34 | Cc1nc(N2CCN(C(=O)C(C)C)CC2)nc2ccc(NC(=O)COc3ccc(OC(F)(F)F)cc3)cc12 | 36 | 33 | –
35 | Cc1nc(N2CCN(C(=O)C3CCCCC3)CC2)nc2ccc(NC(=O)COc3ccc(Cl)cc3)cc12 | 116 | 1040 | –
36 | Cc1nc(N2CCC(C)(O)CC2)nc2ccc(NC(=O)COc3ccc(Cl)cc3)cc12 | 237 | 827 | –
37 | Cc1nc(N2CCC(O)(C3CCC3)CC2)nc2ccc(NC(=O)COc3ccc(OC(F)(F)F)cc3)cc12 | 79 | 27 | inhibition at 1 µM [17]: 31%
38 | Cc1nc(N2CCN(C(=O)C3CC3)CC2)nc2ccc(NC(=O)COc3ccc(Cl)cc3)cc12 | 251 | 146 | –
39 | Cc1nc(N2CCN(C3CCCC3)CC2)nc2ccc(NC(=O)COc3ccc(Cl)cc3)cc12 | 96 | 150 | –
40 | Cc1nc(N2CCN(C(=O)CC(C)C)CC2)nc2ccc(NC(=O)COc3ccc(Cl)cc3)cc12 | 141 | 160 | –
41 | Cc1nc(N2CCC(C(=O)NC(C)C)CC2)nc2ccc(NC(=O)COc3ccc(Cl)cc3)cc12 | 15 | 25 | solubility [3, 19]: 132 µM (≈ 65.5 µg/mL); remaining at 0.5 h, 10 µM [4]: 11%; remaining at 0.5 h, 10 µM [5]: 70%; remaining at 0.5 h [7]: 49%
42 | Cc1nc(N2CCN(C(=O)C3CCC3)CC2)nc2ccc(NC(=O)COc3ccc(OC(F)(F)F)cc3)cc12 | 84 | 45 | solubility [3, 19]: 4 µM (≈ 2.17 µg/mL); remaining at 0.5 h, 10 µM [4]: 69%; remaining at 0.5 h, 10 µM [5]: 52%; remaining at 0.5 h [7]: 45%
43 | Cc1nc(N2CCC(N3CCCC3)CC2)nc2ccc(NC(=O)COc3ccc(OC(F)(F)F)cc3)cc12 | 31 | 120 | –
44 | Cc1nc(N2CCC(O)(c3cccc(F)c3)CC2)nc2ccc(NC(=O)COc3ccc(OC(F)(F)F)cc3)cc12 | 635 | 100 | –
45 | Cc1nc(N2CCC(C(=O)N(C)C)CC2)nc2ccc(NC(=O)COc3ccc(OC(F)(F)F)cc3)cc12 | 47 | 18 | –
46 | Cc1nc(N2CCN(C(=O)C(C)C)CC2)nc2ccc(NC(=O)COc3ccc(Cl)cc3)cc12 | 225 | 91 | –
47 | Cc1nc(N2CCC(N3CCCC3)CC2)nc2ccc(NC(=O)COc3ccc(Cl)cc3)cc12 | 20 | 81 | IC50 [6]: 450 nM
48 | Cc1nc(N2CCC(O)(c3ccc(F)cc3)CC2)nc2ccc(NC(=O)COc3ccc(OC(F)(F)F)cc3)cc12 | 150 | 55 | –
49 | Cc1nc(N2CCC(NC(=O)NC(C)C)CC2)nc2ccc(NC(=O)COc3ccc(Cl)cc3)cc12 | 7 | 4 | solubility ([3]; buffer): Insoluble
50 | Cc1nc(N2CCC(C(=O)NC3CC3)CC2)nc2ccc(NC(=O)COc3ccc(OC(F)(F)F)cc3)cc12 | 9 | 3 | –
